Converted amounts (≈) assume the structure as drawn.
How the values were obtained:
[1] = test system: Cell line; experiment: Concentration causing reduction in fibrin gamma-chain cross-linking in platelet-depleted human plasma; format: functional
[2] = biological target: T1, Coagulation factor XIII A chain (Homo sapiens, UniProt P00488); experiment: In vitro inhibitory concentration of compound against factor XIIIa
T1 sequence (P00488 whole entry): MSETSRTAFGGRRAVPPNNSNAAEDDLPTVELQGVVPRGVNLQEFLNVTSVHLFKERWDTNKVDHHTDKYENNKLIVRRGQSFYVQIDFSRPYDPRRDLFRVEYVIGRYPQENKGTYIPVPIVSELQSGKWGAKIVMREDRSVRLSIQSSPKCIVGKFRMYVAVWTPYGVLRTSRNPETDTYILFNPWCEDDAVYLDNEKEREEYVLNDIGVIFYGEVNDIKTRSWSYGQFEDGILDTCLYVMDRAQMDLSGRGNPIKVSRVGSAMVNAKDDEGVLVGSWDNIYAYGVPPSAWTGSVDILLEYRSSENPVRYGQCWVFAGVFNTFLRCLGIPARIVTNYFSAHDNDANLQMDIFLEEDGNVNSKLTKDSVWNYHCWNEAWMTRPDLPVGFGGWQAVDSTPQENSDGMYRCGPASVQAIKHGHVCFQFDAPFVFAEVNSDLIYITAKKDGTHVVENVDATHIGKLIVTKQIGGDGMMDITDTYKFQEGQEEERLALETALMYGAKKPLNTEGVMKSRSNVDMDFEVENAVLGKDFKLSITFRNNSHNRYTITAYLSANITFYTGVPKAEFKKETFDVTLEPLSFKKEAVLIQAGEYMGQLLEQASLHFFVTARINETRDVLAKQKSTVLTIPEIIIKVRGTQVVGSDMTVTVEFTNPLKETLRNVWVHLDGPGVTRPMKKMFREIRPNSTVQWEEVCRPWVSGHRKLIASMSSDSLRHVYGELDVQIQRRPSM

[3] = Solubility at pH 7.4 was determined; format: physicochemical; conditions: buffer
Procedure, shortened: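 Aqueous solubility of the inhibitors measured at pH 7.4, reported in mg/mL.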

IC50 [2] | SMILES | further results
– | O=[N+]([O-])c1ccccc1S(=O)(=O)NCCCCCCNc1nsc2nccn12 | Concentration [1]: 160 µM
0.91 µM | O=[N+]([O-])c1ccc(S(=O)(=O)NCCCCCCNc2n[s+]c3[n-]ccn23)cc1 | –
– | O=C(O)CN(CCCCCCNS(=O)(=O)c1ccccc1[N+](=O)[O-])c1nsc2nccn12 | solubility [3]: 380 µg/mL (≈ 787 µM)
170 µM | O=[N+]([O-])c1ccccc1S(=O)(=O)NCCCCCCNc1ncccc1[N+](=O)[O-] | –

— ChEMBL document CHEMBL1145208, “3-Substituted imidazo[1,2-d][1,2,4]-thiadiazoles: a novel class of factor XIIIa inhibitors” (J Med Chem, 2005)
